This passage reports cytotoxicity results from ChEMBL document CHEMBL4513216, “Probing the Open Global Health Chemical Diversity Library for Multistage-Active Starting Points for Next-Generation Antimalarials” (ACS Infect Dis, 2020).

The data set in a line: Toxicity liver stage against HepG2, at 10uM. It is filed as cell-based. On the set-up: test concentration 10 uM, cell line HepG2-A16-CD81EGFP. To be noted: human, HepG2-A16-CD81EGFP cells; read-out: INHIBITION
Put shortly:
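Uninfected HepG2-A16-CD81EGFP cells, 3 × 10^3 per well, 1536-well, plated on prespotted compound at 10 μM final, parasite-free screening media added to match infected plates; puromycin 10 μM positive, DMSO 0.5% negative; run in parallel with 48 h PbLuc assay at 37 °C, 5% CO2; viability by CellTiter-Glo luminescence, normalized to controls.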
Consider `CC1Cn2c(nc3c2c(=O)[nH]c(=O)n3C)O1` (configuration not stated), for which the cytotoxicity at 10 µM is 1.26%.
To `CC(C)(C)OCC1CN(Cc2cccs2)S(=O)(=O)c2cnccc2O1` (configuration not stated) belongs 2.89%.
Consider `CN1C[C@H](O)[C@]2(CCN(C(=O)NCc3ccccc3)C2)S1(=O)=O`, for which the cytotoxicity at 10 µM worked out at 4.53%.
The value for `CCCC(O)CN1CCC(=O)N(CC2CC2)Cc2cc3c(cc21)OCO3` (configuration not stated) was -1.89%; that for `O=C(O)Cn1ccc(=O)c2ccc(Cl)cc21` was -7.76%; that for `COCC(=O)N(Cc1ccc2cc[nH]c2c1)C1CC1` was -5.54%.
As for `CC(C)n1cc(C(=O)NC2CCS(=O)(=O)C2)c2ccccc2c1=O` (configuration not stated), the cytotoxicity at 10 µM was 1.85%.
In the case of `CC(C)c1sc(Cl)nc1C(=O)N1CCN(Cc2ccccc2)CC1`, the cytotoxicity at 10 µM was -2.7%.
The value for `CCCc1noc(C2CC(=O)N(Cc3ccccc3)C2)n1` (configuration not stated) was -2.62%; that for `Cc1nc([C@H]2C[C@@H]3CCN(Cc4cnn(C)c4)C[C@H]3O2)sc1C` was -1.96%.
The value for `CC(C)c1cc2c(O)nc(CSCC(=O)NCc3ccccn3)nc2s1` was -5.29%; that for `COc1cc(Cl)c(C)cc1-n1nnc(C(=O)O)c1C` was -8.29%; that for `COc1cc2ncn(CC(=O)NCCCN(C)C)c(=O)c2cc1OC` was 10%.
To `O=C1CC(c2ccccc2)c2c(n3ccsc3nc2=O)N1` (configuration not stated) belongs -4.74%; to `O=C(c1ccc(Cl)cc1)N1CCCn2nnc(Cn3cccn3)c2C1`, -10.3%.
As for `Clc1cccc(-n2cnnn2)c1N1CCCC1`, the cytotoxicity at 10 µM is 9.35%.
`Cc1nn(C)c2c(N3CCN(C(=O)c4ccccc4)CC3)ncnc12`: the cytotoxicity at 10 µM amounted to 10.9%.
The value for `CC1(c2[nH]ncc2C(N)=O)CCN(S(=O)(=O)c2ccccc2)CC1` was -1.29%; that for `CN1CCN(c2nc(O)cc(Cc3ccccc3F)n2)CC1` was -5.08%.
As to `CCN1CCN(c2nc(O)cc(Cc3ccccc3F)n2)CC1`, the cytotoxicity at 10 µM is -1.83%.
The value for `Cc1nc2cc(C(=O)N3CCn4c(nnc4C4CC4)C3)ccc2s1` was -1.41%; that for `C[C@]12CCCCN(C(=O)c3ccccn3)[C@H]1CCCC(=O)N2` was -20.1%.
To `Cc1n[nH]c(C)c1-c1cnc(C2CCN(S(C)(=O)=O)CC2)cn1` belongs -1.57%; to `CNc1cc(C)nc(C2CN(Cc3cncs3)CCO2)c1` (configuration not stated), -12.3%; to `Cc1cc(-c2cnc(NC3CCCC3)nc2-c2ccc(C)o2)on1`, -22.4%.
To `CC(=O)N1CCCC1c1cncc(Oc2ccc(F)cc2)n1` (configuration not stated) belongs -15.8%; to `Cc1ccc(C(=O)N2CCOC(c3nc(-c4ncccn4)no3)C2)cc1` (configuration not stated), -19.9%.
As to `CC(C)(C)C(=O)N1CCC(c2nc(O)cc(-c3ccncc3)n2)CC1`, the cytotoxicity at 10 µM is -22%.
In the case of `O=C(NCCc1nncn1C1CC1)C1(Cc2ccccc2)CCC1`, the cytotoxicity at 10 µM was found to be 7.87%.
The value for `COc1ccccc1CCNC(=O)CNCC1CN(C)CCO1` (configuration not stated) was 1.49%; that for `CC(C)(CNC(=O)Nc1cccc(-c2cccs2)c1)C(N)=O` was -9.99%; that for `COCCN1CCC(NC(=O)NCC2(c3cccc(F)c3)CC2)C1` (configuration not stated) was 5.59%.
As for `CCOCC(=O)Nc1ccc(-n2ccc(C(N)=O)n2)cc1`, the cytotoxicity at 10 µM was -5.27%.
The value for `CN(c1ccc2ccccc2c1)S(=O)(=O)c1cc(C(=O)O)cs1` was 1.2%; that for `Cc1ccc(-c2cc(CN3CCc4cnc(C)nc4C3)on2)cc1` was 4.88%.
Consider `N#Cc1ccc(C(=O)NCC2(N3CCOCC3)CCCC2)nc1`, for which the cytotoxicity at 10 µM came out at 8.96%.
With `COCCN(CCOC)C(=O)c1cccc(Cn2nc(C)cc2C)c1`, the cytotoxicity at 10 µM was -8.22%.
To `COCc1nn(Cc2ccc(Cl)s2)c(=O)o1` belongs 1.97%; to `COC(=O)N1CCC(NC(=O)CC(C)CCc2ccccc2)CC1` (configuration not stated), 4.6%; to `CCC(CC)c1cc(CNC(=O)N2CCOCC2CC)on1` (configuration not stated), -5.59%.
`O=C1CN(Cc2nnc(-c3ccc(Br)cc3)o2)CCN1`: the cytotoxicity at 10 µM was 2.55%.
The value for `NC(=O)CCOc1nc(-c2ccccc2Cl)no1` was -1.64%.
To `CCOCCCC(=O)NCc1cn2cc(Br)ccc2n1` belongs 2.73%; to `CCc1cc(NCc2ccccc2CN2CCCC2)n2ncnc2n1`, 5.42%.
The value for `CCCN1CCN(C(=O)c2scnc2C)CC1` was -0.73%.
As for `O=C(NCCCOCC1CC1)Nc1cccnc1N1CCOCC1`, the cytotoxicity at 10 µM was 5.55%.
The value for `CC(Oc1ccccc1C(F)(F)F)C(=O)NCC(N)=O` (configuration not stated) was -8.38%; that for `Cc1nc2ccccc2n1Cc1cc(C(=O)NC2CCOC2)no1` (configuration not stated) was 4.45%.
To `Cc1ccc(CNC(=O)CC2C(=O)NCCN2Cc2ccccc2C)s1` (configuration not stated) belongs -7.98%.
On to `COc1ccc2c(c1)OCC(Cc1ccnc(N)n1)C2` (configuration not stated), for which the cytotoxicity at 10 µM is -0.651%.
To `CN(C)Cc1ccccc1CN(C)C(=O)c1ccoc1` belongs -11.8%; to `O=C(NC1CC(=O)N(C2Cc3ccccc3C2)C1)c1ccoc1` (configuration not stated), -2.4%.
`Cc1ccc2[nH]c(-c3cn(C4CCNCC4)nn3)nc2c1C`: the cytotoxicity at 10 µM is -4.92%.
The value for `COC(=O)[C@@H](Nc1nc(C2CCCC2)nc2c1cnn2C)[C@@H](C)O` was -50%; that for `COCCN(Cc1ccccc1Cl)C(=O)c1c(C)cc(C)[nH]c1=O` was -5.6%.
The value for `Cc1ccc(Oc2ncccc2CNC2CCCCC2)cn1` was -8.59%.
To `CCSCCC(=O)N1CCc2[nH]nc(COc3ccccc3)c2C1` belongs -2.19%.
As for `O=C(Cc1cc(F)cc(Cl)c1)N[C@@H]1CCNC[C@H]1O`, the cytotoxicity at 10 µM is -3.66%.
`CCCn1cc(C(=O)NC(CC(=O)O)c2ccco2)c(C)n1` (configuration not stated): the cytotoxicity at 10 µM was -61.4%.
The value for `O=C(C1CCC1)N1CCc2[nH]cnc2C12CCN(C1CCOCC1)CC2` was -2.4%; that for `Cc1cc(CN(C)C(=O)C2CCC(=O)N(CC3CCCCC3)C2)n[nH]1` (configuration not stated) was 1.85%.
To `Cc1nccn1C1(C(=O)O)CCN(Cc2ccc3nsnc3c2)CC1` belongs -4.97%; to `CCNC(=O)[C@@H]1C[C@@H](N)CN1C(=O)Cc1cc(C)ccc1C`, 1.87%.
To `CN(C)c1nc(NCc2ccccc2Cn2cccn2)ncc1F` belongs 54.4%; to `CC(C)c1cc(C(F)(F)F)n2nc(CCC(=O)O)nc2n1`, 5.97%.
Turning to `COc1cccc(OC)c1C(=O)N1CCN(c2ccccc2F)CC1`, the cytotoxicity at 10 µM is -5.22%.
The value for `Cc1cncc(C2CCCN(C(=O)c3c[nH]c(=O)[nH]c3=O)C2)n1` (configuration not stated) was 1.92%; that for `CCc1nc2n(n1)CC(NCc1cnn(-c3ccccc3)n1)CC2` (configuration not stated) was -3.01%.
The value for `Cc1nc(C2CCCN(C(=O)c3cc4c(s3)CCCC4)C2)no1` (configuration not stated) was -7.03%.
To `Cc1nn(C)c(Cl)c1C1CCCN1Cc1cccc(C(N)=O)c1` (configuration not stated) belongs -6.22%; to `Cc1cc(NC(=O)c2ccc(-n3ncc(C#N)c3N)cc2)n(C)n1`, -0.0414%; to `Cc1nc(CN(C)C2CCN(CCc3cnn(C)c3)C2)no1` (configuration not stated), 3.63%.
Regarding `CC(Cn1cccn1)NC(=O)NCc1cccnc1OC(C)C` (configuration not stated), the cytotoxicity at 10 µM was -9.44%.
The value for `CCc1nc(C2CCCN2C(=O)c2csc(COC)n2)no1` (configuration not stated) was 1.04%; that for `CC(Cn1cccn1)NCC(=O)NCCc1cccs1` (configuration not stated) was -12.7%.
The value for `Cc1nc(C2CCCN(C(=O)COCCc3ccccc3)C2)no1` (configuration not stated) was -11.1%; that for `Cc1cnn(CC2CN(CC(=O)NCc3ccco3)CCO2)c1` (configuration not stated) was -1.43%; that for `O=C(CN1CCOC(Cn2cccn2)C1)NCc1ccccn1` (configuration not stated) was -6.73%.
Regarding `CC(=O)N1CCN(C(=O)NCCc2ccc(Cl)s2)CC1`, the cytotoxicity at 10 µM was -11.6%.
As to `CCOc1cccc(C(=O)N2CCC(c3n[nH]c(C4CC4)n3)CC2)c1`, the cytotoxicity at 10 µM is -16.8%.
To `CCc1ncncc1C(=O)N1CCN(Cc2c(C)noc2C)CC1` belongs -13.8%; to `Cc1nc(C)n(CC2CCCN2CC(=O)Nc2cc(C(C)C)no2)n1` (configuration not stated), -0.292%; to `CN(CCc1ccc(F)cc1)Cc1nc2c(cnn2C)c(=O)[nH]1`, -1.69%.
Take `Cc1cc(C)n(C2CN(CC(=O)NCC(C)(C)N3CCOCC3)C2)n1`: the cytotoxicity at 10 µM is -3.42%.
To `Cn1cc(N2CCCC(NCc3cccc4c3OCCCO4)C2)cn1` (configuration not stated) belongs -8.58%.
The value for `CCc1nc(C2CCCN2C(=O)CCCn2cccn2)no1` (configuration not stated) was -13.1%; that for `CCN1CC(C(=O)NCc2ccccc2-n2cccn2)CC1=O` (configuration not stated) was 3.2%.
The value for `Cc1n[nH]c(C2CN(C(=O)c3cc(C4CC4)[nH]n3)CCO2)n1` (configuration not stated) was 0.192%; that for `CCC(=O)NCCCn1c(-c2cccnc2C)cc2cccnc21` was 3.84%; that for `Cc1cc(Oc2ccccc2F)nc(C2CCCCN2)n1` (configuration not stated) was 8.44%.
As for `Cn1cc(C(=O)N2CC[C@@H]3[C@@H]2CCN3Cc2cccnc2)cn1`, the cytotoxicity at 10 µM was 3.06%.
For `Cc1ccc2c(n1)N(CCN(C)C)CCN(C(=O)c1ccc[nH]1)C2`, the cytotoxicity at 10 µM was 6.59%.
The value for `CCN(C)c1ncnc2c1CCN(Cc1csc(C)n1)CC2` was -1.13%; that for `Cn1cnc2c1C(COCC1CC1)CN(C(=O)Cc1ccsc1)C2` (configuration not stated) was -2.67%; that for `CCC12CN3CC(CC)(CN(C1)C3c1[nH]c(=O)[nH]c(=O)c1C)C2=O` (configuration not stated) was 12.5%.
To `CCc1nnc2n1CCN(C=C1NN=C(c3occc3C)O1)C2` belongs -10%.
The value for `O=c1cc(CN2CC[C@@H]3CC[C@H](C2)N3)c2cccc3c2n1CCC3` was 9.64%.
